Converted amounts (≈) assume the structure as drawn.
Tests used:
[1] = tested on: Cryptococcus gattii species complex; assay: Antifungal activity against Cryptococcus gattii after 48 hrs by microbroth dilution method; format: functional, Cryptococcus bacillisporus
Method in brief: (§1)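 Microbroth dilution per CLSI protocol in antibiotic medium 3; growth read as optical density at 590 nm in microplate wells; MIC90 reported. C. albicans ATCC 14503; C. krusei patient isolate from UC Davis clinical microbiology; C. gattii and C. grubii strains gifted from UC Davis.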

[2] = tested on: Pichia kudriavzevii; assay: Antifungal activity against fluconazole-resistant Candida krusei after 48 hrs by microbroth dilution method; format: functional; method in brief: as §1
[3] = tested on: Cryptococcus neoformans; assay: Antifungal activity against Cryptococcus grubii after 48 hrs by microbroth dilution method; format: functional; method in brief: as §1
[4] = tested on: Candida albicans; assay: Antifungal activity against Candida albicans ATCC 14503 after 48 hrs by microbroth dilution method; format: functional; details: ATCC 14503, 48 h; method in brief: as §1
[5] = Drug degradation in presence of 3-tert-butyl-4-hydroxy-5-methylphenyl sulfide at -20 degC after 12 hrs by 1H-NMR spectroscopic method; format: physicochemical
[6] = Drug degradation in presence of 3-tert-butyl-4-hydroxy-5-methylphenyl sulfide at -20 degC after 48 hrs by 1H-NMR spectroscopic method; format: physicochemical
[7] = Stability assessed as drug degradation under ambient conditions by 1H-NMR spectroscopic method; format: physicochemical

CCCCCC[C@]1(CC)C[C@H](CC)[C@H](CC(=O)O)OO1
MIC90 [1]: 9.6 µM (≈ 2.75 µg/mL)
MIC90 [2]: 4.3 µM (≈ 1.23 µg/mL)
MIC90 [3]: 6 µM (≈ 1.72 µg/mL)
MIC90 [4]: 22 µM (≈ 6.3 µg/mL)

CCCCC[C@]1(CC)C[C@H](CC)[C@H](CC(=O)O)OO1
MIC90 [1]: 36 µM (≈ 9.81 µg/mL)
MIC90 [2]: 10 µM (≈ 2.72 µg/mL)
MIC90 [3]: 26 µM (≈ 7.08 µg/mL)
MIC90 [4]: 27 µM (≈ 7.35 µg/mL)

CC(=C\Cc1ccccc1)/C=C(\C)C[C@@H](C)C[C@@]1(C)C[C@@](C)(CC(=O)O)OO1
Stability [5]: Stable
MIC90 [1]: > 100 µM
Stability [6]: Unstable
Stability [7]: Unstable
MIC90 [4]: > 100 µM

C/C(=C\C=C\Cc1ccccc1)C[C@@H](C)C[C@@]1(C)C[C@@](C)(/C=C/C(=O)O)OO1
Stability [5]: Stable
MIC90 [1]: > 100 µM
Stability [6]: Unstable
Stability [7]: Unstable
MIC90 [4]: > 100 µM

CC(=C\Cc1ccccc1)/C=C(\C)C[C@@H](C)C[C@@]1(C)C[C@@](C)(/C=C/C(=O)O)OO1
Stability [5]: Stable
MIC90 [1]: > 100 µM
Stability [6]: Unstable
Stability [7]: Unstable
MIC90 [4]: > 100 µM

CCCCCC[C@]1(CC)C[C@H](CC)[C@H](CC(=O)OC)OO1
MIC90 [1]: > 100 µM
MIC90 [4]: > 100 µM

CCCCC[C@]1(CC)C[C@H](CC)[C@H](CC(=O)OC)OO1
MIC90 [1]: > 100 µM
MIC90 [4]: > 100 µM

C[C@H](CCCCCCCCCc1ccccc1)C[C@]1(C)C[C@H](C)[C@H](CC(=O)O)OO1
MIC90 [1]: 2.4 µM (≈ 1 µg/mL)
MIC90 [2]: 2.7 µM (≈ 1.13 µg/mL)
MIC90 [3]: 3.4 µM (≈ 1.42 µg/mL)
MIC90 [4]: 13 µM (≈ 5.44 µg/mL)

CCCCC[C@]1(CC)C[C@H](CC)[C@@H]([C@H](O)C(=O)O)O1
MIC90 [1]: > 100 µM
MIC90 [4]: > 100 µM
